Assay: Toxicity liver stage against HepG2, at 10uM
Type: cell-based
Parameters: test concentration 10 uM, cell line HepG2-A16-CD81EGFP
Details: human, HepG2-A16-CD81EGFP cells; read-out: INHIBITION
In short: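 Uninfected HepG2-A16-CD81EGFP cells, 3 × 10^3 per well, 1536-well, plated on prespotted compound at 10 μM final, parasite-free screening media added to match infected plates; puromycin 10 μM positive, DMSO 0.5% negative; run in parallel with 48 h PbLuc assay at 37 °C, 5% CO2; viability by CellTiter-Glo luminescence, normalized to controls.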

| SMILES | cytotoxicity at 10 µM [%] |
| --- | --- |
| COc1cc(C2CC(=O)Nc3c2cnn3C)ccc1O (configuration not stated) | 45.5 |
| O=C1CC(NS(=O)(=O)c2cccc(F)c2)CN1 (configuration not stated) | -5.89 |
| CN(C)c1cccc(C(=O)N2CCCSCC2CN2CCCC2)c1 (configuration not stated) | 7.03 |
| CCC(CNC(=O)C1CCC1)(OC)c1ccccc1 (configuration not stated) | 1.95 |
| CCNC(=O)NCC(CC)(OC)c1ccccc1 (configuration not stated) | 2.05 |
| NC(=O)C1CCN(C(=O)CCn2ccc3ccc(Br)cc32)CC1 | -5.85 |
| CCc1ccccc1NC(=O)N1CCn2cnc(COC)c2C1 | -11.8 |
| COc1cc2cc(C(=O)NCCC(=O)O)n(C)c2c(OC)c1OC | 4.76 |
| Cc1nc(C(=O)N2CCc3[nH]nc(Nc4ccccc4)c3C2)co1 | 6.11 |
| CCC(=O)N1CCCCC1c1nc(O)c2c(n1)CN(S(C)(=O)=O)CC2 (configuration not stated) | 5 |
| CC1(Cc2ccc(F)cc2)Cc2cc(C(=O)NCCO)ccc2O1 (configuration not stated) | -2.89 |
| CCc1noc(CCC(=O)N2CCC(c3ccn[nH]3)C2)n1 (configuration not stated) | 6.03 |
| Cc1ccc2c(c1)c(C)cc(=O)n2CC(=O)O | 3.1 |
| CN1C(=O)CO[C@H]2CCN(C(=O)Cc3ccc4c(c3)CCCC4)CC[C@@H]21 | 4.45 |
| C[C@@]1(O)CCN(C2CCOCC2)C[C@H]1n1ccc(=O)[nH]c1=O | 4 |
| CC(C)c1ncc(CN2CCC(c3n[nH]cc3C(=O)N(C)C)C2)cn1 (configuration not stated) | 2.27 |
| CC(=O)N1CCOC(c2cncc(CCC(N)=O)n2)C1 (configuration not stated) | -2.74 |
| c1ccc(CN2CCN(Cc3cnc(C4CCCCO4)nc3)CC2)cc1 (configuration not stated) | -1.71 |
| Cc1nc(C)c(C(=O)N2CCCC(c3cnccn3)C2)s1 (configuration not stated) | -20.6 |
| CS(=O)(=O)c1cn[nH]c1C1CCCCN1C(=O)c1cncs1 (configuration not stated) | -19.1 |
| CC(NC(=O)c1cc(C(C)C)[nH]n1)C(=O)Nc1ccccc1 (configuration not stated) | 10.8 |
| CCS(=O)(=O)N1CCN(C(C)(C)CO)CC1 | -2.48 |
| N#Cc1ccc(F)c(CNc2ccc(F)cc2OCCO)c1 | -1.98 |
| COc1ccc(CCNc2cc(-c3nc(C)no3)ccn2)cc1OC | 3.39 |
| CC(C)CN(c1cn[nH]c1)S(=O)(=O)c1cccc(C#N)c1 | 8.75 |

| SMILES | cytotoxicity at 10 µM [%] |
| --- | --- |
| CC(Oc1cccc(Cl)c1)C(=O)Nc1cnn(CC(=O)NC2CC2)c1 (configuration not stated) | 1.73 |
| CCCN(CC1COc2ccccc2O1)C(=O)c1ncoc1CC (configuration not stated) | -42.2 |
| CC(CO)NC(=O)Nc1ccc(Cl)cc1OCC(F)(F)F (configuration not stated) | 5.32 |
| COc1ccc(OC)c(CNCc2c(C)nc3sc(C)cn23)c1 | 7.06 |
| COC(=O)C(C)CN(Cc1ccccc1)C(=O)CN1CCCNC1=O (configuration not stated) | 0.124 |
| COc1ccccc1N1CCCC(NC(=O)Nc2cccnc2)C1 (configuration not stated) | 9.86 |
| CNC(=O)NC(=O)CNc1cc(C(=O)OC)cc(C(F)(F)F)c1 | -0.0264 |
| COc1ccc(Cl)cc1NC(=O)CCNc1ccc(C#N)cn1 | 2.59 |
| COCCN(CCC#N)S(=O)(=O)c1ccc(F)cc1F | -3.54 |
| CCNC(=O)NC(=O)CN1CCCC1c1nc(C2CCCCC2)co1 (configuration not stated) | 8.08 |
| COc1cc(C(=O)N(C)Cc2nccn2CC(F)(F)F)ccc1C | -4.24 |
| Cc1cc(C(=O)CN(Cc2cccnc2)CC2CCCO2)c(C)[nH]1 (configuration not stated) | -1.26 |
| CC(NCCN1CCN(C(=O)C2CCCC2)CC1)c1ccccn1 (configuration not stated) | -2.17 |
| COc1ccccc1C1(CNc2cc(C(=O)N(C)C)ccn2)CC1 | -1.6 |
| CCOCc1ccccc1NC(=O)NCC(C)(O)c1ccsc1 (configuration not stated) | -1.09 |
| O=C(Nc1cc(C2CCOCC2)[nH]n1)c1cc[nH]n1 | -3.43 |
| N#Cc1ccsc1C(=O)N1CCCCC1Cn1cccn1 (configuration not stated) | 3.36 |
| CCC1c2ccccc2CCN1C(=O)c1ccnc(C(=O)OC)c1 (configuration not stated) | -2.72 |
| O=C(Cn1cncn1)NCC1(O)CCCc2ccccc21 (configuration not stated) | -54.8 |
| O=C1N(CC2CC2)C(c2c[nH]nc2-c2cccnc2)NC12CCCC2 (configuration not stated) | -2.16 |
| Cc1nc(CNC(=O)CCN2CCN(c3ccccc3)CC2)oc1C | -4.04 |
| CCNC(=O)N(Cc1ccoc1)C1CCCCC1 | -0.986 |
| CC(C)(C)NC(=O)NC(=O)CNc1c(F)cccc1N1CCCC1 | 12.2 |
| CC(C)N(C)CCNC(=O)NCc1ccccc1-n1cccn1 | -7.57 |
| CCN(CC1CN(Cc2ncc[nH]2)CCO1)c1cccnn1 (configuration not stated) | 1.31 |

| SMILES | cytotoxicity at 10 µM [%] |
| --- | --- |
| O=C1CN(Cc2nnc(-c3ccc(Br)o3)o2)CCN1 | 13.5 |
| CC(C#N)CSc1ccccc1NCC(=O)Nc1ccc(F)cc1 (configuration not stated) | 8.19 |
| CC(C)(C)c1n[nH]c(C2CN(C(=O)c3csnn3)CCO2)n1 (configuration not stated) | -2.44 |
| Cc1ccc(CCNC(=O)N2CCCC(Cc3nccn3C)C2)cn1 (configuration not stated) | -9.26 |
| CCc1cc(NCCN2CCNC2=O)n2nc(C)c(C)c2n1 | -5.81 |
| COc1cccc(OCC2CCCN(C(=O)CCc3cc(O)no3)C2)c1 (configuration not stated) | 0.611 |
| O=C(c1ccc2c(c1)CCC2)N1CCN(c2ccc(Cl)cn2)CC1 | -2.27 |
| Cc1cc(C)n(Cc2cc(C(=O)N3CCCC3c3nccs3)n[nH]2)n1 (configuration not stated) | -5.08 |
| O=C1NCCN(Cc2ccoc2)C1CC(=O)N1CCc2sccc2C1 (configuration not stated) | -3.45 |
| Cc1cccc(=O)n1CCCNc1nc(N(C)C)nc2c1CCNC2 | -0.545 |
| CCC(=O)Nc1ccc(OCC(=O)N(C)C(C)c2ccon2)cc1 (configuration not stated) | 5.22 |
| CN(CCCc1cnn(C)c1)C(=O)Nc1cccc(C#N)c1 | -0.828 |
| CNc1ncc(CN(C)C(=O)CCc2cc3n(n2)CCCNC3)cn1 | -13.5 |
| CC(C)[C@H]1CN(c2ccncc2)C[C@@H]1NC(=O)C1(C#N)CCOCC1 | -9.21 |
| COC(=O)c1cc(OCC2CCC2)cc(C(=O)N[C@H]2CCCC[C@@H]2O)c1 | -2.94 |
| CC(=O)NCc1cc2n(n1)CCN(Cc1cccc(Cl)c1F)C2 | 7.65 |
| CCNC(=O)N1CCC(Cc2cccc(C(N)=O)c2)C1 (configuration not stated) | 2.92 |
| CC(O)C(=O)N1CCC(c2nccn2Cc2cscn2)CC1 (configuration not stated) | 0.557 |
| CCC1CN(C(=O)c2cccc(O)c2)CCC(=O)N1Cc1ccccc1 (configuration not stated) | 6.78 |
| Cc1ccc2c(c1)c(CNC(C)Cn1nc(C)cc1C)nn2C (configuration not stated) | -10.5 |
| COC1CCN(C(=O)Cn2cccc(C(F)(F)F)c2=O)C1 (configuration not stated) | 2.23 |
| O=C(NCC1=CCCCC1)C(c1cccnc1)N1CCOCC1 (configuration not stated) | -8.4 |
| CCc1nc(N2CCCC(CCCOC)(C(=O)O)C2)ncc1C (configuration not stated) | 3.43 |
| CC(C)N1CCC(CC(=O)NCCc2cc(O)ncn2)CC1 | 6.36 |
| CC(C)n1ccnc1CN1CCCN(C(=O)c2cnn(C)c2)CC1 | -22.4 |

| SMILES | cytotoxicity at 10 µM [%] |
| --- | --- |
| O=C(NCc1ccncc1)Nc1cc(C(F)(F)F)c[nH]c1=O | -9.86 |
| O=C(NCCCNc1ccc(C(F)(F)F)cn1)c1ccccc1 | -6.07 |
| COc1ccc(COCC(O)CNC(=O)Cc2ccc(C)cc2)cc1 (configuration not stated) | -5.62 |
| CCN1CCC(NC(=O)CN2CCCC2Cn2cc(C)cn2)CC1 (configuration not stated) | -8.84 |
| CCn1c(C(=O)N2CCN(C(=O)NC(C)C)CC2)cc2ccccc21 | -1.94 |
| CCc1ccccc1-n1cc(O)c(C(=O)N2CCCCC2)n1 | 0.495 |
| Cc1ccc(-c2nc(CNCCn3cccn3)cs2)o1 | -5.9 |
| N#CC1(C(=O)N2CCN(Cc3ccon3)CC2)CCC1 | -5.97 |
| COc1ccc(C2=CCN(C(=O)CN(C)CC(N)=O)CC2)cc1 | -9.19 |
| Cc1ccc(CNC(=O)CCSCc2csc(C)n2)cn1 | -10 |
| Cc1ccc(N2CCCN(C(=O)c3c(C)oc(C)c3C)CC2)nn1 | 5.46 |
| Cc1ccc(NC2CCN(C(=O)c3n[nH]c4ccccc34)CC2)nn1 | 2.96 |
| O=C(NCCCn1cncn1)NCC(c1ccco1)N1CCCCC1 (configuration not stated) | 0.987 |
| Cc1cnn(CC2CCCCN2C(=O)c2ccc3nnc(C)n3c2)c1 (configuration not stated) | 7.87 |
| COc1cc(CN(C)[C@@H]2COC[C@H]2c2ccc(F)cc2)cc(OC)c1 | 7.67 |
| NCC(=O)N1CCCC1c1n[nH]cc1-c1ccccc1F (configuration not stated) | 2.37 |
| CCc1nc(CNC(C)c2cccc(N3CCCC3=O)c2)cs1 (configuration not stated) | 7.28 |
| CO[C@H]1CCN(S(=O)(=O)c2cn(C)cn2)[C@H]1Cc1cnn(C)c1 | 2.63 |
| Cc1ccc2c(c1)C1(CCN(C(=O)C3CC3)CC1)CC2N1CCOCC1 (configuration not stated) | -128 |
| COc1ccc(F)cc1C(=O)N1C[C@@H]2CC[C@H]1CN(c1ncccn1)C2 | 4.24 |
| Cc1nc[nH]c1CN1C[C@H]2CC[C@@H](C1)N(C(=O)c1cnn(C)c1)C2 | 2.42 |
| COCC1N(S(=O)(=O)c2cn(C)cn2)C2CCC1(O)CC2 (configuration not stated) | -2.04 |

— ChEMBL document CHEMBL4513216, “Probing the Open Global Health Chemical Diversity Library for Multistage-Active Starting Points for Next-Generation Antimalarials” (ACS Infect Dis, 2020)
